ChEMBL document CHEMBL1122058, “Agents for the treatment of brain injury. 1. (Aryloxy)alkanoic acids” (J Med Chem, 1982)
The source made the active and inactive calls. The rule behind the calls is not given here.

Legend:
[1] = species on record: Rattus norvegicus; experiment: Relative salidiuretic efficacy was scored in Rat; marked; assay type: functional, organism-based; conditions: Urine
[2] = species on record: Felis catus; experiment: In vitro inhibition of tissue swelling of Cerebrocortical slices from cat with addition of Sodium Bicarbonate (NaHCO3) at a compound concentration of 1 X 10E-5 M..; assay type: functional
How it was run: (§1)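 Cat cerebral cortex slices (~150 mg, 0.5 mm) incubated aerobically 60 min at 37 °C in K+-rich (27 mM) Hepes-buffered saline-glucose with test compound as Na salt. HCO3- (NaHCO3 or TEAB) added from sidearm at 20 min to 10 mM final; HCO3- flasks gassed with 2.5% CO2/97.5% O2. Swelling by reweighing; Na+/K+ by flame photometry, Cl- by amperometric titration. Units: per g initial fresh weight; means ± SE, Student's t test.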

[3] = Evaluated for Potassium ion content of Cerebrocortical slices in cat with addition of Sodium Bicarbonate (NaHCO3) at a compound concentration of 1 X 10E-5 M; assay type: functional, Felis catus; how it was run: as §1
[4] = Evaluated for chloride ion content of Cerebrocortical slices in cat with addition of Sodium Bicarbonate (NaHCO3) at a compound concentration of 1 X 10E-5 M..; assay type: functional, Felis catus; how it was run: as §1
[5] = species on record: Felis catus; experiment: Evaluated for Potassium ion content of Cerebrocortical slices in cat with addition of Sodium Bicarbonate (NaHCO3) at a compound concentration of 1 X 10E-7 M..; assay type: functional; how it was run: as §1
[6] = species on record: Felis catus; experiment: In vitro inhibition of HCO3- stimulated swelling in cat cerebrocortical tissue slice; assay type: functional; conditions: read-out: I 50; how it was run: as §1
[7] = species on record: Felis catus; experiment: Evaluated for chloride ion content of Cerebrocortical slices in cat with addition of Triethylammonium Bicarbonate (TEAB) at a compound concentration of 1 X 10E-5 M.; assay type: functional; how it was run: as §1
[8] = Dissociation constant (pKa) (determined in 30% EtOH); assay type: physicochemical
[9] = species on record: Felis catus; experiment: In vitro inhibition of tissue swelling of Cerebrocortical slices from cat with addition of Sodium Bicarbonate (NaHCO3) at a compound concentration of 1 X 10E-7 M; assay type: functional; how it was run: as §1
[10] = Distribution coefficient (D %) between octanol and buffer of pH 7.4; assay type: physicochemical; conditions: octanol/water
[11] = species on record: Pan troglodytes; experiment: Relative salidiuretic efficacy was scored in chimpanzee; marked; assay type: functional, organism-based; conditions: Urine
[12] = species on record: Canis familiaris; experiment: Relative salidiuretic efficacy was scored in dog; moderate; assay type: functional, organism-based; conditions: Canis lupus familiaris; Urine
[13] = species on record: Felis catus; experiment: Evaluated for Sodium ion content of Cerebrocortical slices in cat with addition of Sodium Bicarbonate (NaHCO3) at a compound concentration of 1 X 10E-5 M..; assay type: functional; how it was run: as §1
[14] = Evaluated for Sodium ion content of Cerebrocortical slices in cat with addition of Triethylammonium Bicarbonate (TEAB) at a compound concentration of 1 X 10E-5 M.; assay type: functional, Felis catus; how it was run: as §1
[15] = species on record: Felis catus; experiment: Evaluated for Potassium ion content of Cerebrocortical slices in cat with addition of Triethylammonium Bicarbonate (TEAB) at a compound concentration of 1 X 10E-5 M.; assay type: functional; how it was run: as §1
[16] = In vitro inhibition of tissue swelling of Cerebrocortical slices from cat with addition of Triethylammonium Bicarbonate (TEAB) at a compound concentration of 1 X 10E-5 M.; assay type: functional, Felis catus; how it was run: as §1
[17] = species on record: Canis familiaris; experiment: Relative salidiuretic efficacy was scored in dog; weak; assay type: functional, organism-based; conditions: Canis lupus familiaris; Urine
[18] = species on record: Felis catus; experiment: In vitro inhibition of tissue swelling of Cerebrocortical slices from cat with addition of Triethylammonium Bicarbonate (TEAB) and at a compound concentration of 1 X 10E-5 M.; assay type: functional; how it was run: as §1
[19] = Evaluated for Potassium ion content of Cerebrocortical slices in cat with addition of Triethylammonium Bicarbonate (TEAB) and at a compound concentration of 1 X 10E-5 M.; assay type: functional, Felis catus; how it was run: as §1
[20] = species on record: Pan troglodytes; experiment: Relative salidiuretic efficacy was scored in chimpanzee; moderate; assay type: functional, organism-based; conditions: Urine
[21] = Compound at a concentration of 1 X 10E-5 M along with addition of Sodium Bicarbonate (NaHCO3) was tested for percent bicarbonate stimulated swelling of Cerebrocortical slices in cat (in vitro); assay type: functional, Felis catus; how it was run: as §1
[22] = species on record: Felis catus; experiment: Evaluated for chloride ion content of Cerebrocortical slices in cat with addition of Sodium Bicarbonate (NaHCO3) and at a compound concentration of 1 X 10E-5 M; assay type: functional; how it was run: as §1
[23] = species on record: Felis catus; experiment: In vitro inhibition of tissue swelling of Cerebrocortical slices from cat with addition of Sodium Bicarbonate (NaHCO3) and at a compound concentration of 1 X 10E-5 M; assay type: functional; how it was run: as §1
[24] = species on record: Felis catus; experiment: In vitro inhibition of HCO3- stimulated swelling in cat cerebrocortical tissue slice; No inhibition occurred; assay type: functional; conditions: read-out: I 50; how it was run: as §1
[25] = species on record: Rattus norvegicus; experiment: Relative salidiuretic efficacy was scored in Rat; moderate; assay type: functional, organism-based; conditions: Urine
[26] = Evaluated for Potassium ion content of Cerebrocortical slices in cat with addition of Sodium Bicarbonate (NaHCO3) and at a compound concentration of 1 X 10E-5 M; assay type: functional, Felis catus; how it was run: as §1
[27] = species on record: Canis familiaris; experiment: Relative salidiuretic efficacy was scored in dog; Marginal; assay type: functional, organism-based; conditions: Canis lupus familiaris; Urine
[28] = species on record: Pan troglodytes; experiment: Relative salidiuretic efficacy was scored in chimpanzee; Marginal; assay type: functional, organism-based; conditions: Urine
[29] = system: Felis catus; experiment: Mortality of animals recorded as the number of animals dead out of the total animals (16) taken for the study at dose 5 mg/kg; assay type: functional
How it was run: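 Adult conditioned cats (2.5–4 kg) under iv methohexital (13.25 mg/kg, plus 2.75 mg/kg if needed) received machine-induced acceleration/deceleration head injury. Forty min later they were paralysed with gallamine and ventilated with 6% O2/94% N2 for 60 min (arterial pO2 23 ± 1 torr). Drug was given iv 20 min post-injury, before hypoxemia. Mortality was scored as dead/total, chi-square tested.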

[30] = species on record: Rattus norvegicus; experiment: Relative salidiuretic efficacy was scored in Rat; Marginal; assay type: functional, organism-based; conditions: Urine

C[C@]1(C2CCCC2)Cc2cc(OCC(=O)O)c(Cl)c(Cl)c2C1=O
Relative salidiuretic activity [1]: marked
Tissue swelling [2]: 157 µL/g
Activity [3]: 92.4 µM/g
Activity [4]: 89 µM/g
Activity [5]: 98.4 µM/g
IC50 [6]: 100 nM
Activity [7]: 84.1 µM/g
pKa [8]: 3.9
Tissue swelling [9]: 232 µL/g
Distribution [10]: 90%
Relative salidiuretic activity [11]: marked
Relative salidiuretic activity [12]: marked
Activity [13]: 101.8 µM/g
Activity [14]: 100.9 µM/g
Activity [15]: 95.9 µM/g
Tissue swelling [16]: 156 µM/g

C[C@@]1(C2CCCC2)Cc2cc(OCC(=O)O)c(Cl)c(Cl)c2C1=O
Relative salidiuretic activity [17]: marked
Activity [18]: 279 µM/g
Activity [19]: 93.6 µM/g
Relative salidiuretic activity [20]: marked
Activity [21]: 100
Activity [22]: 104.6 µM/g
pKa [8]: 3.9
Distribution [10]: 90%
Tissue swelling [23]: 266 µL/g
IC50 [24]: > 10000 nM
Relative salidiuretic activity [25]: marked
Activity [26]: 96.4 µM/g

CC1(C2CCCC2)Cc2cc(OCCCC(=O)O)c(Cl)c(Cl)c2C1=O (racemic)
Relative salidiuretic activity [27]: inactive
Relative salidiuretic activity [28]: inactive
IC50 [6]: 20 nM
pKa [8]: 5.7
Mortality [29]: 4
Distribution [10]: 99%
Relative salidiuretic activity [30]: inactive
